Data as given in PMC3116947 (Journal of Molecular Recognition, 2010).
Ends that are not written are not given here.

Columns and labels:
[1] = target: D187A mutant of cSH3 domain (cSH3_D187A) of Grb2 (Homo sapiens, UniProt P62993, D187A); assay: ITC binding of G1 and G2 peptides to cSH3_D187A; settings: SD
Procedure, shortened: (§1)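 Human Grb2 cSH3 domain (wildtype or point mutant) expressed in E. coli Rosetta2(DE3), purified by Ni-NTA and size-exclusion chromatography. 12-mer human Gab1 peptides, concentration measured gravimetrically. ITC at 25 °C in 50 mM Tris pH 8.0, 200 mM NaCl, 1 mM EDTA, 5 mM β-mercaptoethanol: 25 injections of 2–8 mM peptide into 50–200 µM cSH3. Kd from one-site non-linear least-squares fit; 3–4 independent runs, SD.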

[2] = target: cSH3 domain of Grb2 (Homo sapiens, UniProt P62993); assay: ITC binding of Gab1-derived peptides to wildtype cSH3 domain of Grb2; settings: binding affinity (Kd), 50 mM Tris, pH 8.0, 25 °C (Figure 3a)
Chain of cSH3 domain of Grb2 (P62993 156-215 limits assumed): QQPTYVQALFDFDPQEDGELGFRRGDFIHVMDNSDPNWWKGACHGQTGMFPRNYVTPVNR

[3] = target: E174A mutant of cSH3 domain (cSH3_E174A) of Grb2 (Homo sapiens, UniProt P62993, E174A); assay: ITC binding of G1 and G2 peptides to cSH3_E174A
Chain of E174A mutant of cSH3 domain (cSH3_E174A) of Grb2 (P62993 156-215 E174A limits assumed): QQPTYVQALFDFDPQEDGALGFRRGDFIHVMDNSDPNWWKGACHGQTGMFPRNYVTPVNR
Procedure, shortened: as §1

[4] = target: D190A mutant of cSH3 domain (cSH3_D190A) of Grb2 (Homo sapiens, UniProt P62993, D190A); assay: ITC binding of G1 and G2 peptides to cSH3_D190A; settings: SD
Chain of D190A mutant of cSH3 domain (cSH3_D190A) of Grb2 (P62993 156-215 D190A limits assumed): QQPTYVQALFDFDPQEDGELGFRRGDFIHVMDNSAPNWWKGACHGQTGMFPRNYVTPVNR
Procedure, shortened: as §1

[5] = target: E171A mutant of cSH3 domain (cSH3_E171A) of Grb2 (Homo sapiens, UniProt P62993, E171A); assay: ITC binding of G1 and G2 peptides to cSH3_E171A; settings: SD
Chain of E171A mutant of cSH3 domain (cSH3_E171A) of Grb2 (P62993 156-215 E171A limits assumed): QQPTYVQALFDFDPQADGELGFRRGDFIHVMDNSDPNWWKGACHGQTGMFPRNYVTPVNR
Procedure, shortened: as §1

Chain of D187A mutant of cSH3 domain (cSH3_D187A) of Grb2 (P62993 156-215 D187A limits assumed): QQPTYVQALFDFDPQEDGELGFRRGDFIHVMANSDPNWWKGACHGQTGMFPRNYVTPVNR

Row | Kd [1] | Kd ([2]; in the absence of NaCl) | Kd ([2]; in the presence of 500 mM NaCl) | Kd [3] | Kd [4] | Kd [5] | Sequence
1 | 171 ± 8 µM | ~50 µM | ~200 µM | > 1000 µM | 177 ± 17 µM | 444 ± 55 µM | DIPPPRPPKPHP [Peptide G1]
2 | 182 ± 3 µM | – | – | > 1000 µM | 77 ± 6 µM | 158 ± 1 µM | PPPVDRNLKPDR [Peptide G2]
